This excerpt belongs to a sample that is enriched for hits.
Fibroblast inh: blocks proliferation of human lung fibroblasts | viability, % at 10 µM | 85,000 tested, 1.1% active | LL 47 human lung fibroblast viability, ATP luminescence; hits give low values;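 active = viability at or below 50% in the single dose screen; inactive = viability above 50%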;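 also: compound exposure lasted 72 h before the ATP readout; 100% = median luminescence of untreated cell-only wells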
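test system = LL 47 human lung fibroblasts | amount = 1,150 fibroblasts seeded per well | medium = 15% FBS in IMEM | times = overnight cell rest, 72 h compound treatment at 37 °C | measured by = CellTiter-Glo luminescence measuring cellular ATP | read-out = viability percentage against median untreated-cell control | benchmarks = cell-only wells, no compound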
H69AR inhibit: growth inhibitors of human H69AR lung tumor cells. H69AR lung tumor viability, ATP luminescence, 72 h; hits give low values. AID 598. 85,000 tested, 6% active. viability, % at 10 µM;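 active = viability at or below 40%; inactive = viability above 40%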;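 also: multidrug resistant small cell line overexpressing MRP-1 efflux transporter; 100% = mean luminescence of untreated control wells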
HUVEC inhibit: blocks proliferation of human endothelial cells; HUVEC proliferation, CellTiter-Glo luminescence, 72 h; hits give low values; viability, % at 10 µM (by protocol); 86,000 tested, 1.1% active;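 active = viability at or below 30%; inactive = viability above 30%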;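 also: 100% = median luminescence of DMSO-only cell control wells on each plate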
PTEN del growth: growth suppressors of cells with PTEN tumor suppressor deletion. HCT116 PTEN-null viability, CellTiter-Glo, 60 h; hits give low values. viability, % at 10 µM. 140,000 tested, 1.2% active;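 active = viability at or below a set limit, 4 SD under the median of all tested compounds, cut at about 3.7% in these data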;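 also: PTEN knockout HCT116 line with beta catenin targeted HCT116 as companion control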
HCT116 bCat-KO: beta-catenin-lacking colon tumor cell growth suppression; HCT116 beta-catenin knockout viability, CellTiter-Glo, 60 h; hits give low values; viability, % at 10 µM; 140,000 tested, 1.5% active; AID 818;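 active = viability at or under a set limit, the compound median less 4 SD, cut at about 6% in these data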;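 also: 0% = Hyamine 1622 control at 20 µM and 100% = untreated cell control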
Numbers without * were called inactive; nt = no result shown.

SMILES	Fibroblast inh	H69AR inhibit	HUVEC inhibit	PTEN del growth	HCT116 bCat-KO
Cc1cc2c3c(c1)C(C)(c1ccccc1)CC(C)(C)N3C(=O)C21C(C#N)=C(N)OC2=C1C(=O)CC(C)(C)C2 (configuration not stated)	79	19*	69	21	35
Cc1nn(C)c(C)c1NC(=O)CSc1nc(C2CC2)nc2c1cnn2-c1ccccc1	43*	79	96	1.2*	1.3*
C=CCc1ccc(OCC(O)CN2CCC(Cc3ccccc3)CC2)c(OC)c1 (configuration not stated)	85	21*	14*	29	22
CCN(CC)S(=O)(=O)c1ccc(N2C(=O)CC2(/C=C/c2ccccc2)C(=O)NC2CCCC2)cc1 (configuration not stated)	nt	nt	nt	73	81
Cn1cc(C(=O)c2ccc(Cl)cc2Cl)cc1C(=O)N/N=C(\N)COc1ccccc1	82	33*	86	18	17
CCOc1ccc(N(CCC#N)S(=O)(=O)c2ccc(OC)cc2)cc1	85	21*	80	56	62
O=C(N/N=C/C(Br)=C\c1ccccc1)c1ccc2nc[nH]c2c1	nt	nt	nt	3.3*	2.2*
Cc1cccc(NC(c2ccc(C)s2)c2ccc3ccc(C)nc3c2O)n1 (configuration not stated)	nt	nt	nt	1.7*	2.4*
O=C(COC(=O)c1ccc(Cl)c(S(=O)(=O)N2CCc3ccccc3C2)c1)Nc1ncc(Cl)cc1Cl	nt	nt	nt	103	104
CCOCC(=O)Nc1cccc(C(=O)OCC)c1	105	21*	97	95	97
COc1cccc(-c2nnc(NC(=O)c3ccc(S(=O)(=O)N4CC(C)OC(C)C4)cc3)o2)c1 (configuration not stated)	nt	nt	nt	13	14
CN(C)c1ccccc1C(=O)c1ccccc1N(C)C	59	14*	59	19	19
Cc1ccc2nc(NC(=O)c3ccc(NS(=O)(=O)c4cccs4)cc3)sc2c1	nt	nt	nt	71	74
CC1CCN(S(=O)(=O)c2cc(C(=O)N3CCN(c4ncccn4)CC3)ccc2Br)CC1	nt	nt	nt	55	59
O=C(/C=C/c1ccncc1)c1ccc(NC(=O)c2ccccc2F)cc1	nt	nt	nt	2.0*	1.2*
CS(=O)(=O)N1CCN(c2ccc(NC(=O)c3ccc(-c4ccc(Cl)cc4)o3)cc2)CC1	72	29*	38	89	85
COc1ccc(CCNC(=O)c2ccc3c(=O)n(Cc4ccco4)c(=S)[nH]c3c2)cc1OC	101	11*	41	78	92
CCc1cc(-c2[nH]ncc2-c2ccc3c(c2)OCO3)c(O)cc1O	71	79	9.7*	45	48
O=C(Nc1ccc(CN2CCOCC2)cc1)c1cc2ccccc2o1	110	92	104	74	65
CSCCOC(=O)c1[nH]c2c(c1C)C(=O)CC(c1ccco1)C2 (configuration not stated)	55	37*	50	13	10
O=C(Cn1nnc(-c2ccccc2NC(=O)c2cccs2)n1)Nc1ccccc1	86	15*	59	52	61
CCOc1cc(-c2noc(N)c2C(=O)OC)cc(OCC)c1OCC	94	23*	100	73	75
CCc1ccc2c(c1)C1(NN=C(c3ccc(C)cc3)S1)C(=O)N2 (configuration not stated)	47*	2.3*	9.8*	1.7*	1.4*
COc1cccc2c(C)nc(Nc3nc(CSc4nnc(C)s4)cc(=O)[nH]3)nc12	nt	60	46	71	69
COc1ccccc1C1Nc2cccc3cccc(c23)N1	110	86	87	90	80
SMILES	Fibroblast inh	H69AR inhibit	HUVEC inhibit	PTEN del growth	HCT116 bCat-KO
CC(C)CNC(=O)CSc1nc(-c2cccs2)cc(C(F)(F)F)n1	101	95	100	91	86
CCOC(=O)c1nc2ccccc2nc1C	nt	nt	nt	104	91
CCN(CC(=O)NC(c1ccccc1)c1ccccc1)Cc1nc2ccccc2c(=O)[nH]1	99	53	88	84	80
CCCC(=O)Nc1nc2ccc(S(=O)(=O)N3CCCCC3)cc2s1	48*	20*	54	32	33
Cc1cnc(NC(=O)c2ccc(-c3nc4ccccc4s3)o2)s1	103	28*	91	90	99
O=C(NCCc1cccc(Cl)c1)c1ccc(Cl)c([N+](=O)[O-])c1	nt	nt	nt	67	85
COC(=O)c1cc(=O)nc2sccn12	104	84	97	102	101
CSc1cc(/C=N/O)c(SC)s1	nt	nt	nt	86	86
CCOC(=O)c1[nH]c(C)c(C(=O)Nc2ccc(C)cc2C)c1C	64	38*	67	23	29
NS(=O)(=O)c1ccc(N2N=C(c3ccc(Br)cc3)CC2c2ccc(F)cc2)cc1 (configuration not stated)	nt	nt	nt	1.2*	0.7*
CCN1c2ccccc2NC2C1C(C(C)=O)C(=O)N2c1ccc(Cl)cc1 (configuration not stated)	79	18*	54	69	75
N#CC1=C(N)Oc2cc(O)ccc2C1c1ccncc1 (configuration not stated)	100	85	95	82	94
COc1ccc2cc(C(c3nnnn3Cc3ccc(F)cc3)N3CCCCCC3)c(=O)[nH]c2c1 (configuration not stated)	98	37*	92	99	95
COc1cccc(-c2cc(C(=O)Nc3cc(OC)c(OC)c(OC)c3)no2)c1	75	17*	50	24	33
O=C(NCCc1ccccc1)C(=O)c1c(-c2ccccc2)[nH]c2ccccc12	nt	nt	nt	69	77
CCCCOc1ncnc2c1[nH]c1ccc(OC)cc12	98	53	97	77	82
Cc1nc(N2CCc3ccccc32)[nH]c(=O)c1CCC(C)C	54	46	58	nt	nt
Cn1cnc2cc(NS(=O)(=O)c3ccc(Br)cc3)ccc21	85	39*	98	61	67
Cc1cc(C)c2c(c1)/C(=C/C(=O)c1ccc(Br)s1)C(=O)N2	15*	1.8*	7.1*	1.8*	1.8*
COc1ccc(-c2nc(C(N)=O)c3[nH]c(=O)n(-c4cccc(Cl)c4)c3n2)cc1OC	7.5*	2.1*	32	2.3*	7
NC(=O)c1ccccc1NC(=O)NC1CCCCC1	111	91	98	94	93
COCc1cc(C)nc(N2CCc3ccccc32)c1C#N	103	31*	96	80	91
O=C(O)c1sc2cc(C(F)(F)F)cnc2c1-c1ccccc1	nt	nt	nt	107	101
O=C(O)CCc1nc2cccnc2n1Cc1ccccc1	96	73	101	96	95
COc1cc(CN(C2CCCCC2)S(=O)(=O)c2ccc(S(=O)(=O)N(C)C3CCCCC3)cc2)cc(OC)c1OC	nt	nt	nt	94	88
O=C(Nc1ccc(O)c(-c2nc3ccccc3s2)c1)c1cccs1	nt	nt	nt	100	91
C=CCn1c(SCC(O)Cn2c3ccccc3c3ccccc32)nnc1-c1ccco1 (configuration not stated)	87	26*	62	78	86
N#CCSc1nc2cc(C(=O)N3CCC(C(N)=O)CC3)ccc2c2nc3ccccc3n12	99	63	86	7	5.0*
